TRPML3 agonist – agonists of human TRPML3 channel; HEK293 TRPML3-YFP, Fluo-8 calcium fluorescence; 100% = the carbachol control signal; activation, % at 3 µM; 220,000 tested, 0.29% active; AID 1448;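 active = activation above its plate's cutoff, the mean activation of the plate's test wells plus 3 SD, cut at about 12% in these data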
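Test system: TRPML3-YFP stable HEK293 cells. Doses: single point at 3 µM. Incubation: dye loading 1 h 37 °C then 30 min ambient, 125 s read. Signal: Fluo-8 calcium dye fluorescence, ex 470-495, em 515-575 nm. Measure: percent activation from peak-to-basal fluorescence ratio, scaled between DMSO and carbachol.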
V1aR counter – counter-screen for oxytocin receptor agonists: human V1a receptor agonists. P37288. CHO-V1R cells, Fluo-8 calcium fluorescence, agonist mode; 0% DMSO, 100% 3 nM vasopressin. activation, % at 3 µM. 320,000 tested, 0.25% active;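 active = activation above the mean activation of all tested compounds plus 3 SD, per screening run, cut at about 20% in these data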;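 note: signal is peak over basal fluorescence ratio across a 100 second FLIPR read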
Target sequence (P37288 whole entry, looked up): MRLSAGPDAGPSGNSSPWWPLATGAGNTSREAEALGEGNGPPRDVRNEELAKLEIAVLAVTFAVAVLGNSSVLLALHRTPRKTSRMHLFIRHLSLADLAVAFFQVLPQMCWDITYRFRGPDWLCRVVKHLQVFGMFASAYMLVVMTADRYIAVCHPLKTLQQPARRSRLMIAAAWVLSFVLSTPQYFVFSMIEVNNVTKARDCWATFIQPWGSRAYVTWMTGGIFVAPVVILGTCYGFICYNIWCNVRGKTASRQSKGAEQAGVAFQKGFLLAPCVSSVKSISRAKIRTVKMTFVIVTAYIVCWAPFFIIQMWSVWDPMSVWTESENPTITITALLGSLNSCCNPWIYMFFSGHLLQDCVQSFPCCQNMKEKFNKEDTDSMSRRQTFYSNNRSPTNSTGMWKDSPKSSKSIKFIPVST
zfTRPN1 agonist – agonists of zebrafish TRPN1 channel; 220,000 tested, 0.18% active; activation, % at 3 µM; AID 1424; HEK293 zebrafish TRPN1-YFP, Fluo-8 calcium fluorescence; 100% = response to 87 µM carbachol;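 active = activation above its plate's cutoff, the mean activation of test wells on that plate plus 3 SD, cut at about 19% in these data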
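Assay system: Zebrafish TRPN1-YFP in HEK293 cells | Incubation: Dye loading 1 h at 37 °C, then 30 min room temperature | Measured by: Kinetic Fluo-8 fluorescence, ex 470-495, em 515-575 nm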
OXTR potentiator – potentiators of human oxytocin receptor | activation, % at 3 µM | CHO-OTR cells, Fluo-8 calcium fluorescence, potentiator mode; 0% = oxytocin EC15, 100% = EC100 | P30559 | 320,000 tested, 0.061% active;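 active = activation above that plate's cutoff, the mean activation of tested compounds plus 3 SD, cut at about 6.6% in these data, passing the limit was not always enough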
Target sequence (P30559 whole entry, looked up): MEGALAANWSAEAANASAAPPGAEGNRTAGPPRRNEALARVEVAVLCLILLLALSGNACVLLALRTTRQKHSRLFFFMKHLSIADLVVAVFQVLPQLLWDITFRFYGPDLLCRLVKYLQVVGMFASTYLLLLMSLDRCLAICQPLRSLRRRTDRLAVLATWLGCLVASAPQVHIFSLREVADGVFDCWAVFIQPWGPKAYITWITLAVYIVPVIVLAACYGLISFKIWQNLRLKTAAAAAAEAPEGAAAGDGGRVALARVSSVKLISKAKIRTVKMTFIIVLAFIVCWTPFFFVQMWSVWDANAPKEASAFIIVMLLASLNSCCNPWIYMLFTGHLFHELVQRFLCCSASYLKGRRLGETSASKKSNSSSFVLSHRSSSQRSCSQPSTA
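System: human OTR in CHO cells; Also added: sub-maximal oxytocin, roughly EC15; Timing: compound 6 min at room temperature before oxytocin, 100 s read; Technique: Fluo-8 intracellular calcium fluorescence, ex 470-495, em 515-575 nm; Controls: oxytocin EC15 low and EC100 high; Replication: singlicate.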
OXTR ag – activates the human oxytocin receptor | AID 2435 | activation, % at 3 µM | 320,000 tested, 0.32% active | P30559 | CHO-OTR cells, Fluo-8 calcium fluorescence; normalized: DMSO 0%, oxytocin 100%;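 active = activation above the mean of all tested compounds plus 3 SD, cutoff set per screening run, cut at about 20% in these data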;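 note: peak over basal fluorescence ratio from a 100 s FLIPR kinetic read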
TRPN1 counter – counter-screen for TRPML3 agonists: agonists of zebrafish TRPN1 channel | shares compounds with TRPML3 agonist | HEK293 zebrafish TRPN1-YFP, Fluo-8 calcium fluorescence; scaled: carbachol wells 100%, DMSO wells 0% | activation, % at 3 µM | 310 tested, 10% active;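 active = mean activation over replicates above a set limit taken from the earlier TRPN1 channel primary screen, cut at about 19% in these data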
TRPML3 ag conf – confirmation of human TRPML3 channel agonists. shares compounds with TRPML3 agonist. HEK293 TRPML3-YFP, Fluo-8 calcium fluorescence; 100% set by carbachol, 0% by DMSO. activation, % at 3 µM. 310 tested, 80% active;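 active = activation above a set limit derived from the earlier primary screen, cut at about 12% in these data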
OXTR agonist cf – confirmation of human oxytocin receptor agonists; shares compounds with OXTR ag; CHO-OTR cells, Fluo-8 calcium fluorescence, agonist; activation, % at 3 µM; 390 tested, 20% active; AID 434963;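 active = mean activation above about 20% derived from the earlier single-dose screen, limit read from the data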;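 note: peak over minimum fluorescence ratio per well during a 100 second FLIPR read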
V1aR counter 3x – counter-screen for oxytocin receptor agonists: V1a receptor agonists. shares compounds with OXTR ag. activation, % at 3 µM. CHO-V1R cells, Fluo-8 calcium fluorescence, agonist. AID 434991. 390 tested, 10% active;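 active = mean activation over triplicate exceeds the hit threshold set in the earlier primary screen, cut at about 20% in these data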;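 note: peak over basal fluorescence ratio within a 100 second read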
V1R ag confirm – human V1a receptor agonism, confirmation. shares compounds with V1aR counter. CHO-V1R cells, Fluo-8 calcium fluorescence, agonist. activation, % at 3 µM. 180 tested, 20% active;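 active = average activation exceeds primary screen hit cutoff, cut at about 21% in these data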;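 note: peak over basal fluorescence ratio during a 100 s FLIPR read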
OXTR counter – counter-screen for V1a receptor agonists: oxytocin receptor agonists; shares compounds with V1aR counter; CHO-OTR cells, Fluo-8 calcium fluorescence, agonist; activation, % at 3 µM; 180 tested, 10% active; AID 434969;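 active = mean activation over three repeats above the cutoff from the earlier oxytocin receptor agonist screen, cut at about 20% in these data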;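 note: peak over minimum fluorescence ratio within a 100 second FLIPR read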
Of the large screens only hits and unclear results are named; the others gave an inactive call (follow-up assays come after a bar, where shown). Rows were chosen to be rich in hits. Some 0.55% of all compounds tested hit in one or more screens of this group.

CCOc1ccc(CN(C)c2ccc(S(=O)(=O)N3CCN(C)CC3)cc2[N+](=O)[O-])cc1OC	OXTR ag 22 (no result: TRPML3 agonist, zfTRPN1 agonist) | OXTR agonist cf inactive | V1aR counter 3x inactive
O=C1N/C(=C/c2ccc(N3CCCC3)cc2)C(=O)N1c1ccccc1	none
CN(CC(=O)O/N=C(\N)c1ccccn1)S(=O)(=O)c1ccccc1	none
Cc1cc(N2CCOCC2)nc(N)n1	TRPML3 agonist 11.8 | TRPN1 counter inactive | TRPML3 ag conf inactive
COc1ccc(C)cc1NS(=O)(=O)c1ccc2c(c1)CCN2C(C)=O	none (no result: TRPML3 agonist, zfTRPN1 agonist)
COC(=O)c1ccc(NC(C)C(=O)OC)c([N+](=O)[O-])c1 (centres undefined)	none
Clc1cccc2c1Sc1ccccc1CC2N1CCNCC1 (centres undefined)	OXTR ag 22 | OXTR agonist cf inactive | V1aR counter 3x inactive
CCOC(=O)N1CCN(S(=O)(=O)c2ccc(OC)c(Cl)c2Cl)CC1	none
COc1cc(C(=O)NC(=S)NNC(=O)[C@H]2C[C@@H]2c2ccccc2)cc(OC)c1OC	TRPML3 agonist 14, OXTR ag 28 | TRPN1 counter 25 | TRPML3 ag conf 33 | OXTR agonist cf inactive | V1aR counter 3x inactive
COC(=O)C(Cc1ccccc1)NC(=O)CCCC(=O)NCc1cccc(OC)c1 (centres undefined)	none (no result: TRPML3 agonist, zfTRPN1 agonist)
O=C(NC(=O)c1ccccc1O)c1ccc(C(F)(F)F)cc1	none
C#CCOCCOCCOCCNc1nc(N2CCN(C(=O)CCCCCCCCCCNC(=O)[C@@H](CCC(=O)O)n3cc(CCCCCN)nn3)CC2)nc(N2CCN(C(=O)CCCCCCCCCCNC(=O)[C@H]([C@@H](C)CC)n3cc(CCCCCN)nn3)CC2)n1	none (no result: TRPML3 agonist, zfTRPN1 agonist)
CCC(=O)Nc1nc(NCc2ccccc2OC)n(-c2ccccc2)n1	none (no result: TRPML3 agonist, zfTRPN1 agonist)
Cc1cccc(Oc2ccc3c(c2)cc(C(=O)O)n3C)c1	none (no result: TRPML3 agonist, zfTRPN1 agonist)
c1cc2c(cc1C1CCCCC1)c1c3n2CCCNC3CCC1 (centres undefined)	OXTR ag 26 | OXTR agonist cf inactive | V1aR counter 3x inactive
O=C(Cc1cccc(C(F)(F)F)c1)N1CCCC1	none (no result: TRPML3 agonist, zfTRPN1 agonist)
CC(C)=C1C2CCC1C(C(=O)NCc1ccccc1)C2C(=O)O (centres undefined)	TRPML3 agonist 18.0 | TRPN1 counter inactive | TRPML3 ag conf inactive
CC(=O)Nc1ccc(NC(=O)c2cccc3ccccc23)cc1	none (no result: TRPML3 agonist, zfTRPN1 agonist)
CCCc1nc2nc(C)c(NS(=O)(=O)c3ccc([N+](=O)[O-])cc3)c(=O)n2[nH]1	none (no result: TRPML3 agonist, zfTRPN1 agonist)
CCc1ccc(Nc2cc(=O)n(C3CCCCC3)c(=O)[nH]2)cc1	OXTR ag 25 | OXTR agonist cf 33 | V1aR counter 3x 30
COc1ccc(CNC(=O)c2cccnc2Sc2ccc(Cl)cc2)cc1	OXTR ag 22 | OXTR agonist cf inactive | V1aR counter 3x inactive
COc1ccc(OC)c(S(=O)(=O)N2CCc3ccccc32)c1	none
CC(=O)c1ccc(NC(=O)CN2CCCCCC2)cc1	OXTR ag 21 (no result: TRPML3 agonist, zfTRPN1 agonist) | OXTR agonist cf inactive | V1aR counter 3x inactive
COc1ccc(CNC(=O)c2ccccc2NC(=O)C2=CSCCO2)c(OC)c1	none (no result: TRPML3 agonist, zfTRPN1 agonist)
COc1ccc(C(=O)N/N=C/c2sc3ccccc3c2O)cc1	none
CCCNc1nc(Cl)nc(NCc2cccnc2)n1	none
CC(O)[C@@H](NC(=O)C1CCC(CNC(=O)[C@H](Cc2ccccc2)NC(=O)OC(C)(C)C)CC1)C(=O)O (some centres undefined)	none (no result: TRPML3 agonist, zfTRPN1 agonist)
OCCN1CCN(C2CCC(c3ccc(F)cc3)c3ccc(F)cc32)CC1 (centres undefined)	OXTR ag 31 (no result: TRPML3 agonist, zfTRPN1 agonist) | OXTR agonist cf inactive | V1aR counter 3x inactive
Cc1nccn1C(c1ccccc1)c1ccccc1	none (no result: TRPML3 agonist, zfTRPN1 agonist)
COc1ccc2c(c1)C(C)=CC(C)(C)N2C(=O)CSc1nnc(-c2ccc(C)cc2)o1	TRPML3 agonist 37.5 | TRPN1 counter inactive | TRPML3 ag conf 47.9
COc1ccc2c(c1)C(C)CC(C)(C)N2C(=O)CSc1nc2ccccc2s1 (centres undefined)	TRPML3 agonist 18.5 | TRPN1 counter inactive | TRPML3 ag conf 33.2
CCCS(=O)(=O)c1nc(S(=O)(=O)c2ccc(C)cc2)c(N2CCN(CCO)CC2)s1	none (no result: TRPML3 agonist, zfTRPN1 agonist)
O=C1CN(S(=O)(=O)c2cc(C(F)(F)F)ccc2Cl)CCN1	none (no result: TRPML3 agonist, zfTRPN1 agonist)
Cc1ccc(NC(=O)CSC2=C(C#N)C(c3ccco3)CC(=O)N2)cc1 (centres undefined)	none
CCOc1cc(S(=O)(=O)N2CCCCCC2)ccc1F	TRPML3 agonist 15.2 | TRPN1 counter inactive | TRPML3 ag conf 22.1
CCN(CC(=O)Nc1ccc(OC)cc1)C(=O)CSCC(=O)Nc1cc(C)on1	none (no result: TRPML3 agonist, zfTRPN1 agonist)
Cc1ccc(Cl)cc1N1CCN(CC(=O)Nc2ccc(CN3CCCCC3)cc2)CC1	OXTR ag 28 | OXTR agonist cf inactive | V1aR counter 3x inactive
CSCCC(NS(=O)(=O)/C=C/c1ccccc1)C(=O)NCCc1ccc(S(N)(=O)=O)cc1 (centres undefined)	none
O=C1c2cccc3c(N4CCCCC4)ccc(c23)C(=O)N1CCO	TRPML3 agonist 13, V1aR counter 22 | TRPN1 counter inactive | TRPML3 ag conf inactive | V1R ag confirm 32 | OXTR counter inactive
O=C(COc1ccc2ccc(=O)oc2c1)Nc1cccc(S(=O)(=O)N2CCCCC2)c1	OXTR ag 21 (no result: TRPML3 agonist, zfTRPN1 agonist) | OXTR agonist cf inactive | V1aR counter 3x inactive
COC(=O)c1ccc(Cl)cc1N(Cc1c(F)cccc1Cl)S(C)(=O)=O	TRPML3 agonist 70.4 | TRPN1 counter inactive | TRPML3 ag conf 84.0
COc1c(S(=O)(=O)N2CCCC2)ccc(Cl)c1Cl	TRPML3 agonist 11.5 | TRPN1 counter inactive | TRPML3 ag conf inactive
CCOC(=O)c1csc(NC(=O)CSc2nnnn2-c2ccc3c(c2)OCCO3)n1	OXTR ag 23 | OXTR agonist cf inactive | V1aR counter 3x inactive

Bioassay records from PubChem.
